Results: ChEMBL document CHEMBL1123027, “Synthesis and biological activity of 5-thiobredinin and certain related 5-substituted imidazole-4-carboxamide ribonucleosides” (J Med Chem, 1985)

Legend:
Human alphaherpesvirus 2 [1] = experiment: In vitro antiviral activity was tested against herpes simplex virus type 2 (HSV-2); assay type: functional; conditions: read-out: ED50 (the source's name)
In short: (§1)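 Vero cell monolayers, grown 24 h at 37 °C in 5% CO2 to confluency, were infected with HSV-2 (strain 333) at 100 TCID50 per well. After 30-min adsorption at 37 °C, compound was added in seven 0.5-log steps, final 5 × 10⁻⁶ to 5 × 10⁻³ M, in duplicate wells. After 72 h at 37 °C, the ED50 was taken as 50% inhibition of viral CPE versus untreated controls.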

Mus musculus [2] = experiment: The maximum tolerated dose was evaluated in mice expressed in terms of mg/kg of body weight; assay type: functional
Human respirovirus 3 [3] = experiment: In vitro antiviral activity was tested against parainfluenza virus type 3 (para3) virus; assay type: functional, para influenza virus; conditions: read-out: ED50 (the source's name)
Rift Valley fever virus [4] = experiment: In vitro antiviral activity was tested against rift valley fever virus(RVF) virus; assay type: functional; conditions: read-out: ED50 (the source's name)
Rift Valley fever virus [5] = experiment: (§2) Therapeutic index against Rift valley fever virus.; assay type: organism-based; conditions: in vivo, read-out: Therapeutic index
Vero = experiment: Maximum tolerated concentration (MTC) was evaluated in vero cells.; assay type: functional, Chlorocebus sabaeus
In short: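 Confluent, uninfected Vero monolayers were given compound in seven 0.5-log steps, final 5 × 10⁻⁶ to 5 × 10⁻³ M, one well per concentration, for 72 h at 37 °C in 5% CO2. Wells were checked by microscope for changes in morphology or monolayer density (lysis, rounding, detachment). The MTC is the lowest concentration giving visible cytotoxicity.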

[6] = test system: Venezuelan equine encephalitis virus; experiment: In vitro antiviral activity was tested against venezuelan equine encephalomyelitis (VEE) virus; assay type: functional; conditions: read-out: ED50 (the source's name)
Vaccinia virus [7] = experiment: In vitro antiviral activity was tested against vaccinia virus(VV) virus; assay type: functional; conditions: Orthopoxvirus vaccinia; read-out: ED50 (the source's name)
Human alphaherpesvirus 2 [8] = experiment: In vitro antiviral activity was tested against herpes simplex type 2 (HSV-2); assay type: functional; conditions: read-out: ED50 (the source's name); in short: as §1
Mus musculus [9] = experiment: The maximum tolerated dose was evaluated in mice and expressed in terms of mg/kg of body weight; assay type: functional
Human respirovirus 3 [10] = experiment: In vitro antiviral activity was tested against parainfluenza type 3 (para3) virus; assay type: functional, para influenza virus; conditions: read-out: ED50 (the source's name)
Vaccinia virus [11] = experiment: In vitro antiviral activity was tested against vaccinia virus(VV); assay type: functional; conditions: Orthopoxvirus vaccinia; read-out: ED50 (the source's name)
Mus musculus [12] = experiment: The maximum tolerated dose was evaluated in mice (mg/kg of body weight).; assay type: functional
Rift Valley fever virus [13] = experiment: as §2; conditions: read-out: Therapeutic index
[14] = test system: Venezuelan equine encephalomyelitis virus (VEE); experiment: Therapeutic index against Venezuelan equine encephalomyelitis virus.; assay type: organism-based; conditions: venezuelan equine encephalitis virus, in vivo; read-out: Therapeutic index
Human alphaherpesvirus 2 [15] = experiment: In vitro antiviral activity was tested against herpes simplex type 2 (HSV-2) virus; assay type: functional; conditions: read-out: ED50 (the source's name)
Human respirovirus 3 [16] = experiment: In vitro against parainfluenza type 3 (para3) virus; assay type: functional, para influenza virus; conditions: read-out: ED50 (the source's name)
Mus musculus [17] = experiment: The maximum tolerated dose was evaluated in mice and is expressed as mg/kg of body weight; assay type: functional
[18] = test system: Venezuelan equine encephalomyelitis virus (VEE); experiment: Therapeutic index against Venezuelan equine encephalomyelitis virus (VEE); conditions: Venezuelan equine encephalitis virus; read-out: Therapeutic index

CCSc1c(C(N)=O)ncn1C1O[C@H](CO)[C@@H](O)[C@H]1O (stereo partly drawn)
EC50 (Human alphaherpesvirus 2 [1]): > 5000 µM | MTC (Mus musculus [2]): >121 mg/kg | EC50 (Human respirovirus 3 [3]): > 5000 µM | EC50 (Rift Valley fever virus [4]): > 2000 µM | selectivity ratio (Rift Valley fever virus [5]): 1.4 | MTC (Vero): >5 mM | EC50 [6]: > 2000 µM | EC50 (Vaccinia virus [7]): 2600 µM

NC(=O)c1ncn(C2O[C@H](CO)[C@@H](O)[C@H]2O)c1S (stereo partly drawn)
EC50 (Human alphaherpesvirus 2 [8]): > 5000 µM | MTC (Mus musculus [9]): >110 mg/kg | EC50 (Human respirovirus 3 [10]): 5000 µM | EC50 (Rift Valley fever virus [4]): > 2000 µM | selectivity ratio (Rift Valley fever virus [5]): 1.1 | MTC (Vero): >5 mM | EC50 [6]: > 2000 µM | EC50 (Vaccinia virus [11]): 3800 µM

NC(=O)c1ncn([C@@H]2O[C@H](CO)[C@@H](O)[C@H]2O)n1 [RIBAVIRIN]
MTC (Mus musculus [12]): >100 mg/kg | selectivity ratio (Rift Valley fever virus [13]): 4 | selectivity ratio [14]: 1.5

CS(=O)(=O)c1c(C(N)=O)ncn1C1O[C@H](CO)[C@@H](O)[C@H]1O (stereo partly drawn)
EC50 (Human alphaherpesvirus 2 [15]): 5000 µM | MTC (Mus musculus [9]): >400 mg/kg | EC50 (Human respirovirus 3 [16]): > 5000 µM | EC50 (Rift Valley fever virus [4]): 8.7 µM | selectivity ratio (Rift Valley fever virus [5]): 2.8 | MTC (Vero): >5 mM | EC50 [6]: 650 µM | selectivity ratio [14]: 1.4 | EC50 (Vaccinia virus [11]): > 5000 µM

Cc1c(C(N)=O)ncn1C1O[C@H](CO)[C@@H](O)[C@H]1O (stereo partly drawn)
EC50 (Human alphaherpesvirus 2 [15]): 4000 µM | EC50 (Human respirovirus 3 [10]): 500 µM | EC50 (Rift Valley fever virus [4]): 1800 µM | MTC (Vero): 1.6 mM | EC50 (Vaccinia virus [7]): 1400 µM

CSc1c(C(N)=O)ncn1C1O[C@H](CO)[C@@H](O)[C@H]1O (stereo partly drawn)
EC50 (Human alphaherpesvirus 2 [1]): 4100 µM | MTC (Mus musculus [17]): >100 mg/kg | EC50 (Human respirovirus 3 [10]): 730 µM | EC50 (Rift Valley fever virus [4]): 1800 µM | selectivity ratio (Rift Valley fever virus [5]): 1.2 | MTC (Vero): 1.6 mM | EC50 [6]: > 1700 µM | selectivity ratio [18]: 0.9 | EC50 (Vaccinia virus [7]): 280 µM

NC(=O)c1ncn(C2O[C@H](CO)[C@@H](O)[C@H]2O)c1SCc1ccccc1 (stereo partly drawn)
EC50 (Human alphaherpesvirus 2 [8]): > 5000 µM | MTC (Mus musculus [9]): >146 mg/kg | EC50 (Human respirovirus 3 [10]): 4400 µM | EC50 (Rift Valley fever virus [4]): 1000 µM | selectivity ratio (Rift Valley fever virus [5]): 1.9 | MTC (Vero): >5 mM | EC50 [6]: 1000 µM | EC50 (Vaccinia virus [7]): 230 µM

CCS(=O)(=O)c1c(C(N)=O)ncn1C1O[C@H](CO)[C@@H](O)[C@H]1O (stereo partly drawn)
EC50 (Human alphaherpesvirus 2 [8]): > 5000 µM | MTC (Mus musculus [9]): >134 mg/kg | EC50 (Human respirovirus 3 [10]): > 5000 µM | EC50 (Rift Valley fever virus [4]): > 2000 µM | selectivity ratio (Rift Valley fever virus [5]): 1.21 | MTC (Vero): >5 mM | EC50 [6]: > 2000 µM | EC50 (Vaccinia virus [11]): 3500 µM
